Data set [1] is described as follows: Cmax in C57/BL6 mouse at 1 mg/kg, sc by LC-MS/MS analysis. It counts as ADME, organism-based. Set-up: dose 1 mg/kg, route subcutaneous. As to conditions: in vivo. In short, it runs like this:
(§1)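 Female C57/Bl6 mice given single 1 mg/kg sc dose; animals sacrificed and blood collected at 0.083, 0.25, 1, 2, 4, 8, 16 and 24 h. Plasma analysed by LC-MS/MS after protein precipitation; parameters from mean plasma concentrations by noncompartmental analysis.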

Data set [2] can be described thus: Half life in C57/BL6 mouse at 1 mg/kg, sc by LC-MS/MS analysis. It is filed as ADME, organism-based. As to conditions: in vivo. In short, it runs like this: as §1
The next data set has as its target Glucagon receptor (Homo sapiens, UniProt P47871). Description: Agonist activity at human glucagon receptor expressed in HEK293 cells assessed as cAMP accumulation after 30 mins by HTRF assay. It counts as functional, cell-based. (cAMP levels reflect the balance of adenylyl cyclase and phosphodiesterase activity.)
The nature of data set [3]: Tmax in C57/BL6 mouse at 1 mg/kg, sc by LC-MS/MS analysis. It counts as ADME, organism-based. The note with it: in vivo. The gist of the method: as §1
The target of data set [4] is Glucagon-like peptide 1 receptor (Homo sapiens, UniProt P43220). As to the kind of experiment: Agonist activity at human GLP-1 receptor expressed in HEK293 cells assessed as cAMP accumulation after 30 mins by HTRF assay. It counts as functional, cell-based.
The nature of data set [5]: AUC in C57/BL6 mouse at 1 mg/kg, sc by LC-MS/MS analysis. It counts as ADME, organism-based. The note with it: in vivo. The gist of the method: as §1

Sequence of Glucagon receptor (P47871 whole entry): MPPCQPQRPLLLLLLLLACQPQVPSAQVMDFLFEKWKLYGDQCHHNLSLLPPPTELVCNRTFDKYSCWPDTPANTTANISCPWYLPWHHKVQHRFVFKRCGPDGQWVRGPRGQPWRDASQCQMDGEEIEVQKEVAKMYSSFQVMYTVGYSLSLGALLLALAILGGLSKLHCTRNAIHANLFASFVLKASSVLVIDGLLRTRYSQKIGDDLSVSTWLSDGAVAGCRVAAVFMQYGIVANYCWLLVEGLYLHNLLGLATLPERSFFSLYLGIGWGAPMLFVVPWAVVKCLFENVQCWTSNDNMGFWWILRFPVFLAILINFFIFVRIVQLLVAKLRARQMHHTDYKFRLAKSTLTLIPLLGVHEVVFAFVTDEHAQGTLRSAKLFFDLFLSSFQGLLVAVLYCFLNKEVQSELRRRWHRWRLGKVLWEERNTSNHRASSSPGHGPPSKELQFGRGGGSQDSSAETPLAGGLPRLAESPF
Sequence of Glucagon-like peptide 1 receptor (P43220 whole entry): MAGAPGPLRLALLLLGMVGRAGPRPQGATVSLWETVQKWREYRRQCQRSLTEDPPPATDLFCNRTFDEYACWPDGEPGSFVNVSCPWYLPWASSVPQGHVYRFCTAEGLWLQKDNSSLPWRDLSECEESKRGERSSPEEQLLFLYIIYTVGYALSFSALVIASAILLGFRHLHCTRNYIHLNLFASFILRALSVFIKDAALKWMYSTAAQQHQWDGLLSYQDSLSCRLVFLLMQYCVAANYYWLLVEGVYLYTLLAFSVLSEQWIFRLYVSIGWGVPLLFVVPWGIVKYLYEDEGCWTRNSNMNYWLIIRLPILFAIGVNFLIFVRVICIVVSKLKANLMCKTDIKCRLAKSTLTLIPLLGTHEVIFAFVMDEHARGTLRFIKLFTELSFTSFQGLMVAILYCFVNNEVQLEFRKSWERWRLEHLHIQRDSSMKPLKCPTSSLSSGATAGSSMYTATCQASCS

As for `CCCCCCCCCCCCCCCC(=O)N[C@@H](CCC(=O)NCCCC[C@H](NC(=O)[C@H](CO)NC(=O)[C@@H]1CCCN1C(=O)[C@@H]1CCCN1C(=O)[C@@H]1CCCN1C(=O)[C@H](C)NC(=O)CNC(=O)[C@H](CO)NC(=O)[C@H](CO)NC(=O)[C@@H]1CCCN1C(=O)CNC(=O)CNC(=O)[C@H](CC(N)=O)NC(=O)[C@H](CCCCN)NC(=O)[C@H](CC(C)C)NC(=O)[C@H](Cc1c[nH]c2ccccc12)NC(=O)[C@H](CCC(=O)O)NC(=O)[C@@H](NC(=O)[C@H](Cc1ccccc1)NC(=O)[C@H](CC(=O)O)NC(=O)[C@H](CCC(N)=O)NC(=O)[C@H](C)NC(=O)[C@H](CCCNC(=N)N)NC(=O)[C@H](CCCNC(=N)N)NC(=O)[C@H](CO)NC(=O)[C@H](CC(=O)O)NC(=O)[C@H](CCSC)NC(=O)[C@H](CCC(N)=O)NC(=O)[C@H](CCCCN)NC(=O)[C@H](CO)NC(=O)[C@H](CC(C)C)NC(=O)[C@H](CC(=O)O)NC(=O)[C@H](CO)NC(=O)[C@@H](NC(=O)[C@H](Cc1ccccc1)NC(=O)[C@@H](NC(=O)CNC(=O)[C@H](CCC(N)=O)NC(=O)[C@H](CO)NC(=O)[C@@H](N)Cc1cnc[nH]1)[C@@H](C)O)[C@H](C)O)[C@@H](C)CC)C(N)=O)C(N)=O`, the Cmax in data set [1] amounted to 3450 ng/mL. The half-life in data set [2] was 2.2 h. Besides, the EC50 at Glucagon receptor amounted to 0.0062 nM; in data set [4], 0.0052 nM. Further, the Tmax in data set [3] turned out to be 2 h. In data set [5], this molecule returned an AUC of 17000 ng·h/mL.

With `CC[C@H](C)[C@H](NC(=O)[C@H](Cc1ccccc1)NC(=O)[C@H](CC(C)C)NC(=O)[C@H](CCCNC(=N)N)NC(=O)[C@@H](NC(=O)[C@H](C)NC(=O)[C@H](CCC(=O)O)NC(=O)[C@H](CCC(=O)O)NC(=O)[C@H](CCC(=O)O)NC(=O)[C@H](CCSC)NC(=O)[C@H](CCC(N)=O)NC(=O)[C@H](CCCCN)NC(=O)[C@H](CO)NC(=O)[C@H](CC(C)C)NC(=O)[C@H](CC(=O)O)NC(=O)[C@H](CO)NC(=O)[C@@H](NC(=O)[C@H](Cc1ccccc1)NC(=O)[C@@H](NC(=O)CNC(=O)[C@H](CCC(=O)O)NC(=O)CNC(=O)[C@@H](N)Cc1cnc[nH]1)[C@@H](C)O)[C@@H](C)O)C(C)C)C(=O)N[C@@H](CCC(=O)O)C(=O)N[C@@H](Cc1c[nH]c2ccccc12)C(=O)N[C@@H](CC(C)C)C(=O)N[C@@H](CCSC)C(=O)N[C@@H](CC(N)=O)C(=O)N[C@H](C(=O)N[C@@H](CCCCN)C(=O)N[C@@H](CCCNC(=N)N)C(=O)N[C@@H](CC(N)=O)C(=O)N[C@@H](CCCNC(=N)N)C(=O)NCC(=O)N[C@@H](C)C(=O)N1CCC[C@H]1C(=O)N1CCC[C@H]1C(=O)N1CCC[C@H]1C(=O)N[C@@H](CO)C(N)=O)[C@@H](C)O`, the EC50 on Glucagon receptor is > 100000 nM; in data set [4], 0.0012 nM.

Take `CC[C@H](C)[C@H](NC(=O)[C@H](Cc1ccccc1)NC(=O)[C@H](CC(C)C)NC(=O)[C@H](CCCNC(=N)N)NC(=O)[C@@H](NC(=O)[C@H](CCCNC(=N)N)NC(=O)[C@H](CCCNC(=N)N)NC(=O)[C@H](CO)NC(=O)[C@H](CC(=O)O)NC(=O)[C@H](CCSC)NC(=O)[C@H](CCC(N)=O)NC(=O)[C@H](CCCCN)NC(=O)[C@H](CO)NC(=O)[C@H](CC(C)C)NC(=O)[C@H](CC(=O)O)NC(=O)[C@H](CO)NC(=O)[C@@H](NC(=O)[C@H](Cc1ccccc1)NC(=O)[C@@H](NC(=O)CNC(=O)[C@H](CCC(=O)O)NC(=O)CNC(=O)[C@@H](N)Cc1cnc[nH]1)[C@@H](C)O)[C@@H](C)O)C(C)C)C(=O)N[C@@H](CCC(=O)O)C(=O)N[C@@H](Cc1c[nH]c2ccccc12)C(=O)N[C@@H](CC(C)C)C(=O)N[C@@H](CCCCN)C(=O)N[C@@H](CC(N)=O)C(=O)NCC(=O)NCC(=O)N1CCC[C@H]1C(=O)N[C@@H](CO)C(=O)N[C@@H](CO)C(=O)NCC(=O)N[C@@H](C)C(=O)N1CCC[C@H]1C(=O)N1CCC[C@H]1C(=O)N1CCC[C@H]1C(=O)N[C@@H](CO)C(N)=O`: the EC50 on Glucagon receptor amounted to 58000 nM; in data set [4] it was 0.0018 nM.

For the molecule H-HSQGTFTSDLSKQMDSRRAQDFIEWLKNG-NH2, the EC50 at Glucagon receptor stood at 0.0019 nM; in data set [4], 0.0082 nM.

Turning to “H-HSQGTFTSDLSKQMDSRRAQDFIEWLKNGGPSSNNIA-NH2”, the EC50 on Glucagon receptor turned out to be 0.0156 nM; in data set [4], 0.0172 nM.

As for H-HSQGTFTSDLSKQMDSRRAQDFIEWLKNGGPSS-NH2, the EC50 came out at 0.0089 nM on Glucagon receptor and 0.0153 nM in data set [4].

Consider “H-HGEGTFTSDLSKQMDSRRAQDFVEWLKNGGPSSGAPPPS-NH2”, for which the half-maximal effective concentration (EC50) at Glucagon receptor amounted to 10000 nM; in data set [4], 0.0222 nM.

In the case of “H-HSQGTFTSDLSKQMEEEAVRLFIEWLMNTKRNRGAPPPS-NH2”, the EC50 on Glucagon receptor was 1.24 nM; in data set [4] it was 0.0022 nM.

With `CCCCCCCCCCCCCCCC(=O)N[C@@H](CCC(=O)NCCCC[C@H](NC(=O)[C@@H]1CCCN1C(=O)[C@@H]1CCCN1C(=O)[C@@H]1CCCN1C(=O)[C@H](C)NC(=O)CNC(=O)[C@H](CO)NC(=O)[C@H](CO)NC(=O)[C@@H]1CCCN1C(=O)CNC(=O)CNC(=O)[C@H](CC(N)=O)NC(=O)[C@H](CCCCN)NC(=O)[C@H](CC(C)C)NC(=O)[C@H](Cc1c[nH]c2ccccc12)NC(=O)[C@H](CCC(=O)O)NC(=O)[C@@H](NC(=O)[C@H](Cc1ccccc1)NC(=O)[C@H](CC(=O)O)NC(=O)[C@H](CCC(N)=O)NC(=O)[C@H](C)NC(=O)[C@H](CCCNC(=N)N)NC(=O)[C@H](CCCNC(=N)N)NC(=O)[C@H](CO)NC(=O)[C@H](CC(=O)O)NC(=O)[C@H](CCSC)NC(=O)[C@H](CCC(N)=O)NC(=O)[C@H](CCCCN)NC(=O)[C@H](CO)NC(=O)[C@H](CC(C)C)NC(=O)[C@H](CC(=O)O)NC(=O)[C@H](CO)NC(=O)[C@@H](NC(=O)[C@H](Cc1ccccc1)NC(=O)[C@@H](NC(=O)CNC(=O)[C@H](CCC(N)=O)NC(=O)[C@H](CO)NC(=O)[C@@H](N)Cc1cnc[nH]1)[C@@H](C)O)[C@@H](C)O)[C@@H](C)CC)C(N)=O)C(N)=O`, the EC50 on Glucagon receptor worked out at 0.0063 nM; in data set [4], 0.0058 nM.

For “H-HSEGTFTSDLSKQMDSRRAQDFIEWLKNGGPSSGAPPPS-NH2”, at Glucagon receptor, the EC50 was 170 nM.

Consider “H-HGEGTFTSDLSKQMDSRRAQDFVQWLKNGGPSSGAPPPS-NH2”, for which the half-maximal effective concentration (EC50) stood at 42000 nM on Glucagon receptor and 0.0558 nM in data set [4].

Broadly, the Cmax is the peak of the concentration-time curve. A word on the half-life: it is the time in which the quantity being followed falls by half. As a reminder, the EC50 is the concentration that produces a half-maximal response. The term Tmax denotes the time at which the peak concentration occurs. What is called AUC is concentration integrated over time.

Values taken from ChEMBL document CHEMBL4049452 (J Med Chem, 2017).
